Assays:
Assay type in all cases: functional
[1] = tested on: Curvularia australiensis; assay: Antifungal activity against Drechslera australiensis using 1 x 10^5 spore/100 uL assessed as 99.5% fungal killing of original inoculum after 72 hrs by microdilution method
[2] = Antifungal activity against Trichoderma reesei using 1 x 10^5 spore/100 uL assessed as 99.5% fungal killing of original inoculum after 72 hrs by microdilution method
[3] = tested on: Aspergillus flavus; assay: Antifungal activity against Aspergillus flavus using 1 x 10^5 spore/100 uL after 72 hrs by microdilution method
[4] = tested on: Aspergillus niger; assay: Antifungal activity against Aspergillus niger using 1 x 10^5 spore/100 uL assessed as 99.5% fungal killing of original inoculum after 72 hrs by microdilution method
[5] = tested on: Aspergillus fumigatus; assay: Antifungal activity against Aspergillus fumigatus using 1 x 10^5 spore/100 uL after 72 hrs by microdilution method
[6] = tested on: Trichoderma viride; assay: Antifungal activity against Trichoderma viride using 1 x 10^5 spore/100 uL after 72 hrs by microdilution method
[7] = tested on: Trichoderma viride; assay: Antifungal activity against Trichoderma viride using 1 x 10^5 spore/100 uL assessed as 99.5% fungal killing of original inoculum after 72 hrs by microdilution method
[8] = tested on: Aspergillus niger; assay: Antifungal activity against Aspergillus niger using 1 x 10^5 spore/100 uL after 72 hrs by microdilution method
[9] = tested on: Curvularia australiensis; assay: Antifungal activity against Drechslera australiensis using 1 x 10^5 spore/100 uL after 72 hrs by microdilution method
[10] = tested on: Aspergillus fumigatus; assay: Antifungal activity against Aspergillus fumigatus using 1 x 10^5 spore/100 uL assessed as 99.5% fungal killing of original inoculum after 72 hrs by microdilution method
[11] = Antifungal activity against Trichoderma reesei using 1 x 10^5 spore/100 uL after 72 hrs by microdilution method
Procedure, shortened: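 Spores washed from malt agar cultures with sterile 0.85% saline plus 0.1% Tween 80, adjusted to about 1.0×10^5 per 100 µl well. Compounds from a 1 mg/ml DMSO stock were serially diluted in malt broth with inoculum in 96-well plates and incubated 72 h at 28 °C. MIC is the lowest concentration with no visible growth under a binocular microscope. DMSO served as negative control.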

[12] = tested on: Aspergillus flavus; assay: Antifungal activity against Aspergillus flavus using 1 x 10^5 spore/100 uL assessed as 99.5% fungal killing of original inoculum after 72 hrs by microdilution method
[13] = tested on: Bacillus cereus; assay: Antibacterial activity against Bacillus cereus using 1 x 10^4 CFU/ml inoculum after 24 hrs by microdilution method
[14] = tested on: Bacillus thuringiensis; assay: Antibacterial activity against Bacillus thuringiensis using 1 x 10^4 CFU/ml inoculum after 24 hrs by microdilution method
[15] = tested on: Escherichia coli; assay: Antibacterial activity against Escherichia coli using 1 x 10^4 CFU/ml inoculum after 24 hrs by microdilution method
[16] = tested on: Bacillus subtilis; assay: Antibacterial activity against Bacillus subtilis using 1 x 10^4 CFU/ml inoculum after 24 hrs by microdilution method
[17] = tested on: Staphylococcus aureus; assay: Antibacterial activity against Staphylococcus aureus using 1 x 10^4 CFU/ml inoculum after 24 hrs by microdilution method
[18] = tested on: Pseudomonas aeruginosa; assay: Antibacterial activity against Pseudomonas aeruginosa using 1 x 10^4 CFU/ml inoculum after 24 hrs by microdilution method

Row | SMILES | MFC [1] | MFC [2] | MIC [3] | MFC [4] | MIC [5] | MIC [6] | MFC [7] | MIC [8] | MIC [9] | MFC [10] | MIC [11] | MFC [12] | MIC [13] | MIC [14] | MIC [15] | MIC [16] | MIC [17] | MIC [18]
1 | C/C(=N\NC(=O)C1=C(O)c2ccccc2S(=O)(=O)N1C)c1ccc(Cl)cc1Cl | 122.7 ×10⁻² umol | 118 ×10⁻² µmol | 71.6 ×10⁻² umol | 148.3 ×10⁻² umol | 67.3 ×10⁻² umol | 62.7 ×10⁻² umol | 125 ×10⁻² umol | 74.2 ×10⁻² umol | 61.5 ×10⁻² umol | 134.7 ×10⁻² umol | 59.1 ×10⁻² µmol | 143.1 ×10⁻² umol | – | – | – | – | – | –
2 | C/C(=N\NC(=O)C1=C(O)c2ccccc2S(=O)(=O)N1)c1ccc(Cl)c(Cl)c1 | 123.4 ×10⁻² umol | 108 ×10⁻² µmol | 75.2 ×10⁻² umol | 150.2 ×10⁻² umol | 68.1 ×10⁻² umol | 61.3 ×10⁻² umol | 118.7 ×10⁻² umol | 75.2 ×10⁻² umol | 61.8 ×10⁻² umol | 136.2 ×10⁻² umol | 59.2 ×10⁻² µmol | 150.3 ×10⁻² umol | – | – | – | – | – | –
3 | C/C(=N\NC(=O)C1=C(O)c2ccccc2S(=O)(=O)N1)c1ccc(Cl)cc1Cl | 123.9 ×10⁻² umol | 119 ×10⁻² µmol | 71.8 ×10⁻² umol | 149 ×10⁻² umol | 67.4 ×10⁻² umol | 62.9 ×10⁻² umol | 125.7 ×10⁻² umol | 74.6 ×10⁻² umol | 62 ×10⁻² umol | 142.5 ×10⁻² umol | 59.4 ×10⁻² µmol | 143.5 ×10⁻² umol | – | – | – | – | – | –
4 | C/C(=N\NC(=O)C1=C(O)c2ccccc2S(=O)(=O)N1)c1ccc(Cl)cc1 | 130.5 ×10⁻² umol | 125 ×10⁻² µmol | 81.9 ×10⁻² umol | 145.4 ×10⁻² umol | 72.7 ×10⁻² umol | 67.3 ×10⁻² umol | 114.7 ×10⁻² umol | 82.9 ×10⁻² umol | 64.4 ×10⁻² umol | 140.1 ×10⁻² umol | 62.5 ×10⁻² µmol | 163 ×10⁻² umol | 11.7 ×10⁻² umol | 12.3 ×10⁻² umol | 31.2 ×10⁻² umol | 12.5 ×10⁻² umol | 30.8 ×10⁻² umol | 32.4 ×10⁻² umol
5 | CN[C@@H]1[C@H](O[C@H]2[C@H](O[C@H]3[C@H](O)[C@@H](O)[C@H](N=C(N)N)[C@@H](O)[C@@H]3N=C(N)N)O[C@@H](C)[C@]2(O)C=O)O[C@@H](CO)[C@H](O)[C@H]1O [STREPTOMYCIN] | – | – | – | – | – | – | – | – | – | – | – | – | 4.3 ×10⁻² umol | 4.4 ×10⁻² umol | 16.5 ×10⁻² umol | 4.2 ×10⁻² umol | 16.5 ×10⁻² umol | 16.5 ×10⁻² umol
6 | C/C(=N\NC(=O)C1=C(O)c2ccccc2S(=O)(=O)N1)c1ccc(Br)cc1 | 143.9 ×10⁻² umol | 130 ×10⁻² µmol | 93.7 ×10⁻² umol | 188.5 ×10⁻² umol | 85.7 ×10⁻² umol | 74.4 ×10⁻² umol | 188.2 ×10⁻² umol | 96.4 ×10⁻² umol | 77.5 ×10⁻² umol | 191 ×10⁻² umol | 74.9 ×10⁻² µmol | 173.2 ×10⁻² umol | – | – | – | – | – | –
7 | NNC(=O)C1=C(O)c2ccccc2S(=O)(=O)N1 | >200 ×10⁻² umol | > 200 ×10⁻² µmol | >100 ×10⁻² umol | >200 ×10⁻² umol | >100 ×10⁻² umol | >100 ×10⁻² umol | >200 ×10⁻² umol | >100 ×10⁻² umol | >100 ×10⁻² umol | >200 ×10⁻² umol | > 100 ×10⁻² µmol | >200 ×10⁻² umol | – | – | – | – | – | –
8 | c1ccc(-c2ccc(C(c3ccccc3)n3ccnc3)cc2)cc1 (stereo unspecified) [BIFONAZOLE] | 75 ×10⁻² umol | 78 ×10⁻² µmol | 48 ×10⁻² umol | 64 ×10⁻² umol | 48 ×10⁻² umol | 64 ×10⁻² umol | 80 ×10⁻² umol | 48 ×10⁻² umol | 57.5 ×10⁻² umol | 64 ×10⁻² umol | 60.2 ×10⁻² µmol | 64 ×10⁻² umol | – | – | – | – | – | –
9 | C/C(=N\NC(=O)C1=C(O)c2ccccc2S(=O)(=O)N1C)c1ccccc1Br | 151.7 ×10⁻² umol | 151 ×10⁻² µmol | 89.4 ×10⁻² umol | 186 ×10⁻² umol | 83.6 ×10⁻² umol | 75.4 ×10⁻² umol | 149.9 ×10⁻² umol | 93.1 ×10⁻² umol | 76.2 ×10⁻² umol | 163.6 ×10⁻² umol | 74.5 ×10⁻² µmol | 168.5 ×10⁻² umol | – | – | – | – | – | –
10 | C/C(=N\NC(=O)C1=C(O)c2ccccc2S(=O)(=O)N1C)c1ccc(Cl)c(Cl)c1 | 122.6 ×10⁻² umol | 158 ×10⁻² µmol | 75 ×10⁻² umol | 149.5 ×10⁻² umol | 68.1 ×10⁻² umol | 61.2 ×10⁻² umol | 122.5 ×10⁻² umol | 75 ×10⁻² umol | 61.5 ×10⁻² umol | 136.3 ×10⁻² umol | 59 ×10⁻² µmol | 150 ×10⁻² umol | – | – | – | – | – | –
11 | C/C(=N\NC(=O)C1=C(O)c2ccccc2S(=O)(=O)N1C)c1ccc(Cl)cc1 | 128.6 ×10⁻² umol | 124 ×10⁻² µmol | 81.7 ×10⁻² umol | 166.4 ×10⁻² umol | 72.6 ×10⁻² umol | 67.2 ×10⁻² umol | 134.4 ×10⁻² umol | 82 ×10⁻² umol | 64.3 ×10⁻² umol | 143.6 ×10⁻² umol | 62.2 ×10⁻² µmol | 162.3 ×10⁻² umol | 11 ×10⁻² umol | 12.3 ×10⁻² umol | 31 ×10⁻² umol | 11.6 ×10⁻² umol | 30.9 ×10⁻² umol | 32.3 ×10⁻² umol
12 | C/C(=N\NC(=O)C1=C(O)c2ccccc2S(=O)(=O)N1C)c1ccc(Br)cc1 | 148.4 ×10⁻² umol | 142 ×10⁻² µmol | 93.4 ×10⁻² umol | >200 ×10⁻² umol | 85.5 ×10⁻² umol | 74.3 ×10⁻² umol | 139.4 ×10⁻² umol | 96 ×10⁻² umol | 77.3 ×10⁻² umol | 177 ×10⁻² umol | 74.6 ×10⁻² µmol | 189.8 ×10⁻² umol | – | – | – | – | – | –
13 | C/C(=N\NC(=O)C1=C(O)c2ccccc2S(=O)(=O)N1)c1ccccc1Br | 158.4 ×10⁻² umol | 147 ×10⁻² µmol | 90 ×10⁻² umol | 186.8 ×10⁻² umol | 83.8 ×10⁻² umol | 75.6 ×10⁻² umol | 142.4 ×10⁻² umol | 93.2 ×10⁻² umol | 76.3 ×10⁻² umol | 157.3 ×10⁻² umol | 74.8 ×10⁻² µmol | 177.7 ×10⁻² umol | – | – | – | – | – | –
14 | C/C(=N\NC(=O)C1=C(O)c2ccccc2S(=O)(=O)N1)c1ccccc1Cl | 125.1 ×10⁻² umol | 123 ×10⁻² µmol | 87.3 ×10⁻² umol | 179.1 ×10⁻² umol | 76.2 ×10⁻² umol | 66.8 ×10⁻² umol | 123.9 ×10⁻² umol | 89.6 ×10⁻² umol | 63.8 ×10⁻² umol | 150.4 ×10⁻² umol | 61.4 ×10⁻² µmol | 164.6 ×10⁻² umol | 11.5 ×10⁻² umol | 12.1 ×10⁻² umol | 32.5 ×10⁻² umol | 11.4 ×10⁻² umol | 31.3 ×10⁻² umol | –
15 | CN1C(C(=O)NN)=C(O)c2ccccc2S1(=O)=O | >200 ×10⁻² umol | > 200 ×10⁻² µmol | >100 ×10⁻² umol | >200 ×10⁻² umol | >100 ×10⁻² umol | >100 ×10⁻² umol | >200 ×10⁻² umol | >100 ×10⁻² umol | >100 ×10⁻² umol | >200 ×10⁻² umol | > 100 ×10⁻² µmol | >200 ×10⁻² umol | – | – | – | – | – | –
